# Shown is part of a subset that was picked to be rich in hits.
# NLRP3 yeast inh – inhibitors of NALP3 inflammasome in yeast. Yeast reconstituted NLRP3/ASC/caspase-1, beta-gal luminescence, 24 h. inhibition, % at 10 µM. 0.39% of 330,000 active. AID 2825;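 active = inhibition of 50% or more; inactive = inhibition below 50%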;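 note: plate controls were induced DMSO wells for no effect and uninduced yeast grown without galactose for full effect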
# L major viab – inhibitors of Leishmania major promastigote growth | Leishmania major promastigotes, resazurin fluorescence viability | inhibition, % at 10 µM | 9% of 200,000 active | AID 1063; in the data active = inhibition above about 50%;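 note: promastigotes grown with compound for 44 hours at 28 °C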
# T cruzi repl – blocks replication of Trypanosoma cruzi; T. cruzi beta-gal in NIH3T3, luminescence, 90 h; inhibition, % (no concentration beside the values); 1.4% of 300,000 active; AID 1885;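 active = mean inhibition across valid replicates above about 55%, limit read from the data; inconclusive = mean below that limit but half or more replicates reach it; inactive = mean below it, under half of replicates reach it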;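 note: signal also drops with host cell toxicity which is not excluded here; 0% = plate median of DMSO wells and 100% = zero luminescence signal; higher percent means less beta-gal luminescence so fewer parasites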
#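 System: mouse NIH/3T3 fibroblasts infected with β-gal-expressing T. cruzi Tulahuen C4 / Input: NIH/3T3 cells, 5,000 per well / Buffer or medium: Low-serum DMEM with 2% FBS / Probe or stimulus: 5000 reporter trypomastigotes per well / Schedule: ≥90 h infection period, 3 h prior cell attachment / Measured by: GalScreen luminescence, 60 min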
# PolyA inhibitor – blocks polyadenylation in yeast reporter cells; activity score, % at 12 µM; S. cerevisiae SKY197-pL101 polyadenylation reporter, beta-gal luminescence; efflux-impaired pdr1/pdr3 knockout yeast; score 100 = 6 SD above DMSO; 0.02% of 300,000 active;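 active = lowest replicate activity score at least 50, where 100 means six control SD above control mean; inconclusive = lowest score under 50 but half or more replicates reach 50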;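 note: yeast exposed to compound for 9 h at 30 °C; higher score means more reporter readthrough which indicates perturbed polyadenylation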
# Calb FLC – C. albicans growth modulation with fluconazole; C. albicans CaCi-2 + fluconazole, Alamar Blue growth, 48 h; growth inhibition, % (no concentration beside the values); 0.57% of 300,000 active; AID 1979;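 active = growth inhibition above about 58% in most replicates, limit read from the data, passing the limit was not always enough; inconclusive = exactly half the replicates above a set limit; inactive = most replicates below a set limit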;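 note: all wells also contain fluconazole at 8 µg/ml as a sub-toxic cotreatment; 0% = median of DMSO wells and 100% = median of geldanamycin control wells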
# NALP1 inh – inhibitors of NALP1 inflammasome in yeast; 0.61% of 280,000 active; S. cerevisiae NALP1/ASC/caspase-1 growth, X-gal OD620, 72 h; AID 2071; inhibition, % at 10 µM; in the data active = inhibition mostly above about 24%, no sharp cut-off; inactive = mostly below about 32%
# * hit, by the source's call; ? = inconclusive; / = no result given.
SMILES,NLRP3 yeast inh,L major viab,T cruzi repl,PolyA inhibitor,Calb FLC,NALP1 inh
CSCc1ccc(C(=O)NCc2ccc(F)cc2)cc1,19,56*,-15,-15,-33,31
COc1ccc(NC(=O)Nc2ccon2)c(OC)c1,-3,-4,7,-19,5,0
Cc1ccc(C(=O)/C=C/c2ccc(F)cc2)o1,2,98*,0,2,25,20
CCN(CC)CCOc1nc(C)nc2c1oc1ccccc12,5,2,6,-8,-15,15
CC(C)CC(NC(=O)c1cccc(Cl)c1)C(=O)O (stereo not given),8,15,-4,-11,-3,8
Cc1ccc(CNC(=O)CCC2CCCN(Cc3cc4ccccc4o3)C2)o1 (stereo not given),7,/,56*,-5,-5,/
CCSc1nnc(CNc2ccc(C)cc2)n1C,6,-4,-3,1,-7,16
COCCN(Cc1cc2c(C)cc(C)cc2nc1Cl)C(=O)c1ccccc1F,24,1,-20,-15,?,0
CC(=O)Nc1c(C)nn(-c2ccc([N+](=O)[O-])cc2)c1C,16,2,9,-13,-15,3
N/C(Cc1nc(-c2ccc(Br)cc2)cs1)=N\O,11,-5,49,-16,99*,-2
O=C(Cn1ccc2cc(S(=O)(=O)N3CCCC3)ccc21)NCc1ccco1,13,/,24,4,-13,28
Cn1ccnc1C(O)(c1ccccc1)c1ccccc1,2,/,-9,-4,1,8
c1ccc2c(c1)[nH]c1c(N3CCN(C4CCCCC4)CC3)ncnc12,10,78*,-7,12,13,/
CCOc1cc(C(=O)Nc2cccc(OCC(=O)N3CCOCC3)c2)cc(OCC)c1OCC,5,/,9,22,4,30
CC(NC(=O)c1ccc(NC2=NC3CS(=O)(=O)CC3S2)cc1)c1ccccc1 (stereo not given),4,/,-8,-5,1,3
COc1cc(C(=O)Nc2cccc(NC(=O)c3cccs3)c2)cc(OC)c1OC,2,/,-19,-9,-6,8
CCC1(c2ccccc2)NC(=O)N(CC(=O)NC2(C#N)CCCCC2)C1=O (stereo not given),5,/,-17,12,-3,/
CCNCc1nc2cc(Cl)ccc2c(=O)[nH]1,0,-15,5,-9,-8,0
CCc1nc2sc3ccccc3c(=O)c2c(=O)n1CCOC,2,2,17,19,-21,12
NC(=O)CCCn1c(C(=O)c2cc(Cl)c(N)c(Cl)c2)c2ccc(C(F)(F)F)cc2[n+]1[O-],14,/,1,1,36,/
CCN(CC)S(=O)(=O)c1ccc(C)c(NC(=S)N2CCN(c3ccccn3)CC2)c1,19,/,1,-3,-11,-13
N/C(=N\OC(=O)c1cccc(F)c1)c1cccc([N+](=O)[O-])c1,27,/,-5,-22,12,11
CC1=NN(C(N)=S)C(=O)C1N=Nc1ccc(O)cc1 (stereo not given),33,58*,24,4,12,-22
CN(C)CCCN(C(=O)/C=C/c1cccs1)c1nc2c(F)cccc2s1,/,97*,56*,29,?,7
Cc1cc(C)c2c(N)c(C(=O)c3ccccc3Cl)sc2n1,17,/,56*,10,-4,-6
SMILES,NLRP3 yeast inh,L major viab,T cruzi repl,PolyA inhibitor,Calb FLC,NALP1 inh
CCOC(=O)c1sc2c(c1C)C(c1cccs1)C1=C(CCCC1=O)N2 (stereo not given),13,64*,40,-11,1,13
C=CCc1ccccc1OCC(O)CN1CCN(CCN2C(=O)c3cccc4cccc(c34)C2=O)CC1 (stereo not given),15,100*,44,8,54,37
COc1n[nH]c(C(=O)Nc2cc(Cl)ccc2Cl)c1[N+](=O)[O-],33,89*,?,-16,64,2
C(=N\NC1=Nc2cccc3cccc1c23)/c1ccccc1,25,8,14,-36,16,36
Cn1c(CN2CCCCC2)nc2cc(NS(=O)(=O)c3ccc(Cl)cc3)ccc21,23,66*,9,2,-1,-1
CCOC(=O)N1CCC(N2CCN(c3ccccc3)CC2)CC1,14,/,9,-3,0,3
CC(C)(C)c1ccc(NC(=O)Cn2cnc3cc([N+](=O)[O-])ccc3c2=O)cc1,13,10,72*,5,2,4

# Screens as filed in PubChem BioAssay.
